# ChEMBL document CHEMBL1125378, “alpha-Methyl polyamines: metabolically stable spermidine and spermine mimics capable of supporting growth in cells depleted of polyamines” (J Med Chem, 1992)
# Values joined by “and” are separate entries in the source; they are usually repeats but may differ in a detail not shown here. Identical values can stand only once.
# Legend:
# [1] = system: SV3T3; assay: Compound level in 72 hr DFMO (5 mM)-treated SV3T3 cells after exposure to 25 uM 1-methylspermidine; format: functional, cell-based; settings: Mus musculus
# Summary of the method: (§1)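 SV-3T3 fibroblasts (experiment A) held in 5 mM DFMO for 72 h before polyamine addition and throughout a further 72 h. Intracellular polyamines expressed as nmol/mg protein (detection limit 0.05). SD from at least four separate experiments, or duplicate where no SD is given.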
# [2] = Retention time was determined; format: ADME
# [3] = system: HT-29; assay: Compound level in 72 hr DFMO (5 mM)-treated HT-29 cells after exposure to 10 uM 1-methylspermidine; format: functional, cell-based; settings: Homo sapiens
# Summary of the method: (§2)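 HT29 cells pretreated with 5 mM DFMO for 120 h, then polyamine added and culture continued with DFMO for 72 h (experiment A); refed at 96 h. Cellular polyamine content given as nmol/mg protein (detection limit 0.2). SD from at least four separate experiments.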
# [4] = system: L1210; assay: Compound level in 72 hr DFMO (5 mM)-treated L1210 cells after exposure to 10 uM 1-methylspermidine; format: functional, cell-based; settings: Mus musculus
# Summary of the method: (§3)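 L1210 cells held in 5 mM DFMO for 72 h before polyamine addition and through a further 72 h, refed at 72 h; controls without DFMO cultured 72 h in total. Intracellular polyamines reported as nmol/mg protein (detection limit 0.2). Mean ± SD from at least four separate experiments.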
# [5] = system: SV3T3; assay: Compound level in 72 h DFMO (5 mM)-treated SV3T3 cells after exposure to 10 uM 1-methylspermidine; format: functional, cell-based; settings: Mus musculus; summary of the method: as §1
# [6] = system: SV3T3; assay: Compound level in 72 hr DFMO (5 mM)-treated SV3T3 cells after exposure to 1 uM 1-methylspermidine; format: functional, cell-based; settings: Mus musculus; summary of the method: as §1
# [7] = system: HT-29; assay: Compound level in 72 hr DFMO (5 mM)-treated HT-29 cells after exposure to 25 uM 1-methylspermidine; format: functional, cell-based; settings: Homo sapiens; summary of the method: as §2
# [8] = system: SV3T3; assay: Compound level in 72 hr DFMO (5 mM)-treated SV3T3 cells after exposure to 25 uM 1-methylspermine; format: functional, cell-based; settings: Mus musculus; summary of the method: as §1
# [9] = system: SV3T3; assay: Compound level in 96 hr DFMO (5 mM)-treated SV3T3 cells after exposure to 10 uM 1,12-dimethylspermine; format: functional, cell-based; settings: Mus musculus
# [10] = system: HT-29; assay: Compound level in 72 hr DFMO (5 mM)-treated HT-29 cells after exposure to 10 uM 1-methylspermine; format: functional, cell-based; settings: Homo sapiens; summary of the method: as §2
# [11] = system: SV3T3; assay: Compound level in 72 hr DFMO (5 mM)-treated SV3T3 cells after exposure to 10 uM 1-methylspermine; format: functional, cell-based; settings: Mus musculus; summary of the method: as §1
# [12] = system: SV3T3; assay: Compound level in 72 hr DFMO (5 mM)-treated SV3T3 cells after exposure to 1 uM 1-methylspermine; format: functional, cell-based; settings: Mus musculus; summary of the method: as §1
# [13] = system: HT-29; assay: Compound level in HT-29 cells after 96 h; format: functional, cell-based; settings: Homo sapiens
# Summary of the method: (§4)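 HT29 experiment B: 5 mM DFMO for 120 h before addition and throughout a further 96 h; refed at 96 h. Cells without DFMO cultured 96 h in total. Polyamines measured as nmol/mg protein (detection limit 0.2). SD from at least four separate experiments.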
# [14] = system: HT-29; assay: Compound level in HT-29 cells after 72 h; format: functional, cell-based; settings: Homo sapiens
# [15] = system: HT-29; assay: Compound level in DFMO-treated HT-29 cells after 72 h; format: functional, cell-based; settings: Homo sapiens; summary of the method: as §2
# [16] = system: SV3T3; settings: Mus musculus
# [17] = system: HT-29; assay: Compound level in 72 hr DFMO (5 mM)-treated HT-29 cells after exposure to 25 uM 1-methylspermine; format: functional, cell-based; settings: Homo sapiens; summary of the method: as §2
# [18] = system: L1210; assay: Compound level in 72 h DFMO (5 mM)-treated L1210 cells after exposure to 10 uM spermine; format: functional, cell-based; settings: Mus musculus; summary of the method: as §3
# [19] = system: L1210; assay: Compound level in 72 hr DFMO (5 mM)-treated L1210 cells after exposure to 10 uM 1,12-dimethylspermine; format: functional, cell-based; settings: Mus musculus; summary of the method: as §3
# [20] = system: L1210; assay: Compound level in 72 hr DFMO (5 mM)-treated L1210 cells after exposure to 10 uM 1-methylspermine; format: functional, cell-based; settings: Mus musculus; summary of the method: as §3
# [21] = system: SV3T3; assay: Compound level in 72 hr DFMO (5 mM)-treated SV3T3 cells after exposure to 10 uM spermidine; format: functional, cell-based; settings: Mus musculus; summary of the method: as §1
# [22] = system: SV3T3; assay: Compound level in 96 hr DFMO (5 mM)-treated SV3T3 cells after exposure to 25 uM 1,12-dimethylspermine; format: functional, cell-based; settings: Mus musculus
# [23] = system: SV3T3; assay: Compound level in DFMO-treated SV3T3 cells at 0 h; format: functional, cell-based; settings: Mus musculus; summary of the method: as §1
# [24] = system: HT-29; assay: Compound level in 72 hr DFMO (5 mM)-treated HT-29 cells after exposure to 10 uM spermine; format: functional, cell-based; settings: Homo sapiens; summary of the method: as §2
# [25] = system: SV3T3; assay: Compound level in SV3T3 cells after 96 hr; format: functional, cell-based; settings: Mus musculus
# [26] = system: SV3T3; assay: Compound level in 72 hr DFMO (5 mM)-treated SV3T3 cells after exposure to 1 uM 1,12-dimethylspermine; settings: Mus musculus
# [27] = system: HT-29; assay: Compound level in 72 hr DFMO (5 mM)-treated HT-29 cells after exposure to 25 uM 1,12-dimethylspermine; format: functional, cell-based; settings: Homo sapiens, in the assay text read “120 hr” for “72 hr”; summary of the method: as §4
# [28] = system: L1210; assay: Compound level in DFMO-treated L1210 cells at 0 h; format: functional, cell-based; settings: Mus musculus; summary of the method: as §3
# [29] = system: SV3T3; assay: Compound level in 96 hr DFMO (5 mM)-treated SV3T3 cells after exposure to 25 uM spermine; format: functional, cell-based; settings: Mus musculus
# [30] = system: L1210; settings: Mus musculus
# [31] = system: SV3T3; settings: Mus musculus; remark: listed apart in the source
# [32] = system: SV3T3; settings: Mus musculus; remark: listed apart in the source
# [33] = system: HT-29; assay: Compound level in 72 hr DFMO (5 mM)-treated HT-29 cells after exposure to 10 uM 1,12-dimethylspermine; format: functional, cell-based; settings: Homo sapiens, in the assay text read “120 hr” for “72 hr”; summary of the method: as §4
# [34] = species: Homo sapiens; assay: Compound level in DFMO-treated HT-29 cells after 96 h; format: functional, cell-based; summary of the method: as §4
# [35] = system: HT-29; assay: Compound level in 72 hr DFMO (5 mM)-treated HT-29 cells after exposure to 10 uM spermidine; format: functional, cell-based; settings: Homo sapiens; summary of the method: as §2
# [36] = system: SV3T3; assay: Compound level in 72 hr DFMO (5 mM)-treated SV3T3 cells after exposure to 10 uM spermine; format: functional, cell-based; settings: Mus musculus; summary of the method: as §1
# [37] = system: HT-29; assay: Compound level in 96 hr DFMO (5 mM)-treated HT-29 cells after exposure to 10 uM spermine; format: functional, cell-based; settings: Homo sapiens
# [38] = system: L1210; assay: Compound level in L1210 cells after 72 h; format: functional, cell-based; settings: Mus musculus; summary of the method: as §3
# [39] = system: SV3T3; assay: Compound level in 96 hr DFMO (5 mM)-treated SV3T3 cells after exposure to 10 uM spermine; format: functional, cell-based; settings: Mus musculus
# [40] = system: L1210; assay: Compound level in 72 hr DFMO (5 mM)-treated L1210 cells after exposure to 10 uM spermidine; format: functional, cell-based; settings: Mus musculus; summary of the method: as §3
# [41] = system: HT-29; assay: Compound level in 72 h DFMO (5 mM)-treated HT-29 cells after exposure to 25 uM spermidine; format: functional, cell-based; settings: Homo sapiens
# [42] = system: HT-29; assay: Compound level in 72 hr DFMO (5 mM)-treated HT-29 cells after exposure to 15 uM spermine; format: functional, cell-based; settings: Homo sapiens; summary of the method: as §2
# [43] = system: HT-29; assay: Compound level in DFMO-treated HT-29 cells at 0 h; format: functional, cell-based; settings: Homo sapiens
# [44] = system: SV3T3; settings: Mus musculus; remark: listed apart in the source
smiles,measurement,setting,value
CC(N)CCNCCCCN (stereo unspecified),Level (nM (mg of protein)-1),[1],31.2
same,tR,[2],34.5 min
same,Level (nM (mg of protein)-1),[3],13.3
same,Level (nM (mg of protein)-1),[4],67.2
same,Level (nM (mg of protein)-1),[5],26.8
same,Level (nM (mg of protein)-1),[6],11.8
same,Level (nM (mg of protein)-1),[7],16.8
same,Level (nM (mg of protein)-1),[8],0.4
same,Level (nM (mg of protein)-1),[9],1.2
same,Level (nM (mg of protein)-1),[10],0.2
same,Level (nM (mg of protein)-1),[11],2.7
same,Level (nM (mg of protein)-1),[12],0.6
NCCCNCCCCNCCCN [SPERMINE],Level (nM (mg of protein)-1),[13],17.8
same,Level (nM (mg of protein)-1),[14],10.5
same,Level (nM (mg of protein)-1),[15],3.8
same,Level (nM (mg of protein)-1),[16],13.5
same,Level (nM (mg of protein)-1),[17],0.8
same,Level (nM (mg of protein)-1),[18],35.6
same,Level (nM (mg of protein)-1),[1],0.3
same,Level (nM (mg of protein)-1),[19],3.2
same,tR,[2],40 min
same,Level (nM (mg of protein)-1),[20],1.7
same,Level (nM (mg of protein)-1),[21],9.5
same,Level (nM (mg of protein)-1),[22],1
same,Level (nM (mg of protein)-1),[23],9.3 and 7.8
same,Level (nM (mg of protein)-1),[24],21.5
same,Level (nM (mg of protein)-1),[25],7.1
same,Level (nM (mg of protein)-1),[26],7.8
same,Level (nM (mg of protein)-1),[3],1.1
same,Level (nM (mg of protein)-1),[27],0.7
same,Level (nM (mg of protein)-1),[28],13.4
same,Level (nM (mg of protein)-1),[29],31.5
same,Level (nM (mg of protein)-1),[30],7.3
same,Level (nM (mg of protein)-1),[31],14.3
same,Level (nM (mg of protein)-1),[32],7.7
same,Level (nM (mg of protein)-1),[4],1.1
same,Level (nM (mg of protein)-1),[5],0.4
same,Level (nM (mg of protein)-1),[33],0.9
same,Level (nM (mg of protein)-1),[34],4.4
same,Level (nM (mg of protein)-1),[35],10.3
same,Level (nM (mg of protein)-1),[36],20.6
same,Level (nM (mg of protein)-1),[37],21.5
same,Level (nM (mg of protein)-1),[6],3.8
same,Level (nM (mg of protein)-1),[38],9.1
same,Level (nM (mg of protein)-1),[7],1.2
same,Level (nM (mg of protein)-1),[39],24.5
same,Level (nM (mg of protein)-1),[8],0.8
same,Level (nM (mg of protein)-1),[40],16.3
same,Level (nM (mg of protein)-1),[9],3.3
same,Level (nM (mg of protein)-1),[41],9
same,Level (nM (mg of protein)-1),[42],21.7
same,Level (nM (mg of protein)-1),[43],5.4 and 7.1
same,Level (nM (mg of protein)-1),[10],0.7
same,Level (nM (mg of protein)-1),[11],0.3
same,Level (nM (mg of protein)-1),[44],11.5
same,Level (nM (mg of protein)-1),[12],3.5
